# In the library only some 2.5% were active in any assay of this set; here they are far more common.
# Diaphorase act = diaphorase activation or chemical reduction counter-screen | Diaphorase/resazurin coupled assay, resorufin fluorescence, 16 min; active compounds read high; 1 = vehicle wells, 0 = NADH-free wells | activation factor at 20 µM | hit rate 0.005% among 190,000;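 active = diaphorase activity raised at least twofold by the compound at 20 µM; inactive = activation factor below 2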
#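 Assay system: bacterial diaphorase enzyme (C. kluyveri) / Input: enzyme 0.07 U/mL final / Medium: 50 mM HEPES pH 7.4 with 4.542 mM MgCl2, 0.005% Tween 20 / Doses: single compound dose of 20 µM, 1% DMSO final / Incubation: 16 min enzyme reaction, ambient temperature / Signal: fluorescence, excitation 544 nm and emission 590 nm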
# PMI act satM6P = activators of human phosphomannose isomerase at near-saturating mannose 6-phosphate; coupled PMI enzyme assay, resazurin fluorescence, 20 min; active compounds read high; 1 = untreated enzyme, 0 = substrate-free blank; hit rate 0.34% among 190,000; activation factor at 20 µM; P34949;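 active = activation factor of 2 or more at 20 µM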
#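 assay system = human phosphomannose isomerase with PGI, G6PDH, diaphorase coupling enzymes | quantity = 15 ng/mL PMI | incubation = enzyme reaction with compound 20 min at room temperature | medium = HEPES pH 7.4 buffer with MgCl2 and Tween-20 | compound dosing = one concentration, 20 µM, in 1% DMSO | measured by = Diaphorase-driven resazurin-to-resorufin fluorescence, excitation 544, emission 590 nm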
# FLuc inh counter = Photinus pyralis luciferase inhibition counter-screen; inhibition, % at 10 µM; ATPLite firefly luciferase biochemical luminescence, 10 min; hit rate 1.5% among 200,000; P08659;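 active = inhibition above about 50% when tested at 10 µM, limit read from the data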
# Target sequence (P08659 whole entry, looked up): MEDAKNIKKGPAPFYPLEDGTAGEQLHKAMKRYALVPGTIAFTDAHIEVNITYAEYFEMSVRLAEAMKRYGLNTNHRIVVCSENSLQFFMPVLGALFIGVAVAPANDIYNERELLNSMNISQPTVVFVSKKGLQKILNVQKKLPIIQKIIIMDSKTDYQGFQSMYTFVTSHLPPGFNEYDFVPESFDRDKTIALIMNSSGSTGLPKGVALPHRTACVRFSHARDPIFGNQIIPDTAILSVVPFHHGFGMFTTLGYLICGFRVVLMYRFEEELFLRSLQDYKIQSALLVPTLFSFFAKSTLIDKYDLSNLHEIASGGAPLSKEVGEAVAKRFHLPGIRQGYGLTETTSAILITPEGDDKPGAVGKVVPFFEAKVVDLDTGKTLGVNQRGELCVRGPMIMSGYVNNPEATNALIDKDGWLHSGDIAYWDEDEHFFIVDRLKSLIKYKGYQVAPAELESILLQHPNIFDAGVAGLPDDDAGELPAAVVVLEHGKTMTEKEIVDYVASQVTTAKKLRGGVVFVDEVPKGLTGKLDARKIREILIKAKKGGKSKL
# PMI act = increases human mannose-6-phosphate isomerase activity. activation factor at 20 µM. P34949. hit rate 0.005% among 190,000. purified human PMI, coupled resazurin fluorescence, 20 min; active compounds read high; 1 = vehicle control, 0 substrate-free wells;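 active = activation factor of 2 or more at 20 µM, relative to plate controls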
# Diaph inh CS = diaphorase inhibition or chemical oxidation counter-screen | inhibition, % at 20 µM | diaphorase resazurin-to-resorufin fluorescence, NADH, 16 min; bacterial (C. kluyveri) enzyme, not human | hit rate 0.69% among 190,000;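 active = primary screen inhibition at 20 µM above a set limit, cut at about 50% in these data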;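 also: plate controls were DMSO with full reaction for no effect and wells lacking NADH for full effect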
#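 Detection: fluorescence of resorufin formed from resazurin, Ex 544/Em 590 nm; test system: Clostridium kluyveri diaphorase enzyme; amount: 0.14 U/mL diaphorase, enzyme working solution; times: 16-min room-temperature incubation before reading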
# FLuc act counter = firefly luciferase counter-screen for stimulation assays; P08659; ATPlite luciferase biochemical, luminescence, 10 min; 0 = ATP-free wells, 1 = DMSO control; activation factor at 10 µM; 200,000 tested, under 10 active; AID 1027;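 active = luciferase activation factor, scaled between plate controls, of at least 2 with compound at 10 µM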
#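 System: luciferase plus luciferin reagent, cell-free; medium: PBS as buffer for the ATP substrate; dosing: test compounds dosed from 2 mM stocks in 100% DMSO; timing: 10 min post-reagent at room temperature; measured by: luminescence measurement of luciferase light output; evaluation: luciferase activation, seen as luminescence increase over controls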
# Starred values were filed as active, the others as inactive; . = not tested or not shown.
SMILES,Diaphorase act,PMI act satM6P,FLuc inh counter,PMI act,Diaph inh CS,FLuc act counter
O=C(Nc1ccccc1C(=O)N/N=C/c1ccncc1)c1ccccc1,0.9,1,96*,1,7,0
CC(C)(C)c1ccc(/C=C2\SC(=O)N(CCNC(=O)c3cccc(S(=O)(=O)N4CCOCC4)c3)C2=O)cc1,0.9,1,69*,0.9,8,0.3
O=C1N/C(=C/c2ccc(N3CCOCC3)cc2)C(=O)N1Cc1ccc(F)cc1,1,0.9,-1,0.9,4,1
O=C(Nc1cccc(O)c1)c1noc2c1CCc1ccccc1-2,0.9,1,87*,0.9,14,0.1
CN(C)c1ccc(/C=C(\Cl)c2nc3ccccc3s2)cc1,1,1,64*,0.9,5,0.4
O=c1c2nccnc2[nH]c(=S)n1Cc1ccccc1Cl,0.8,1.1,-4,1.2,15,1
N=c1oc2cc(O)ccc2cc1C(=O)Nc1nc2ccccc2s1,0.9,0.9,75*,0.9,9,0.3
CC(/C=N/n1c(-c2cccnc2)n[nH]c1=S)=C\c1ccccc1,0.6,1,-1,0.9,42,1
CCOC(=O)c1sc(=NC(=O)c2cccc(OC)c2)n(C)c1C,1.1,1.1,14,1,-11,0.9
O=C(Nc1ccccc1C(F)(F)F)c1c(F)cccc1Cl,0.7,0.9,-4,0.9,26,1
Cc1onc(-c2ccccc2)c1C(=O)Nc1nc2c(s1)C(=O)CC(C)(C)C2,0.9,1,-8,1,10,1.1
COCCCNC(=O)c1ccc(N2CCCC2)c(NS(=O)(=O)c2ccc(C)cc2)c1,1,2.2*,-1,1.3,3,1
S=C1NC2(CCCCC2)NN1c1ccccc1,1,2.9*,-6,1.8,-5,1.1
O=C1C2=C(c3ccccc31)[N+](=O)C1CCCCC1N2[O-] (configuration not stated),0.2,0.5,-9,0.9,76*,1.1
O=C(Cc1ccccc1)Nc1ccc(NC(=O)C2CCCCC2)nc1,.,.,-3,.,.,1
COc1ccc(/C=N/Nc2nncc3ccccc23)cc1,1,1.8,97*,1.6,1,0
COc1ccc(C(NC(C)=O)c2cc(Cl)c3cccnc3c2O)cc1OC (configuration not stated),0.3,0.4,-3,0.6,66*,1
COc1ccccc1C(=O)O/N=C1/CCCc2c1ccc(OC)c2[N+](=O)[O-],0.9,1.3,-6,1.3,12,1.1
CCn1c2ccccc2c(=O)c2ccccc21,0.9,1,-3,1,9,1
Cc1ccc(/C=C2\Sc3ccccc3C2=O)s1,0.9,1,87*,1,11,0.1
Cc1ccc(O)c(NC(=O)c2noc3c2CCCCC3)c1,0.9,0.9,65*,0.9,5,0.3
C/C(=N\OC(=O)c1ccc(Br)cc1)c1ccccn1,0.9,0.9,80*,1,9,0.2
O=C(Nc1ccccn1)c1ccc2ccccc2n1,1.2,1.2,84*,1.2,-16,0.2
COc1ccc(C2CC(=O)N3CN(c4ccccc4F)CSC3=C2C#N)cc1OC (configuration not stated),0.5,1,-9,0.7,53*,1.1
Cc1cccc(NC(=O)c2snc3c(=O)[nH]cnc23)c1,0.8,0.9,-8,0.9,20,1.1
SMILES,Diaphorase act,PMI act satM6P,FLuc inh counter,PMI act,Diaph inh CS,FLuc act counter
O=C(O)/C=C/C(=O)Nc1ccc(OC(F)F)cc1,0.9,1.1,-4,1.2,7,1
O=C(O)Cc1ccc(NC(=O)c2ccc(NC(=O)c3ccco3)cc2)cc1,0.9,0.9,0,0.9,10,1
COc1cc(/C=N/Nc2nc3ccccc3[nH]2)cc(OC)c1O,0.8,0.7,61*,0.7,21,0.4
N#Cc1c(-c2ccccc2Cl)cc(-c2ccccc2)[nH]c1=S,0.9,2.5*,-8,1.6,12,1.1
CCOc1cc(/C=C2\N=C(SCC)SC2=O)cc([N+](=O)[O-])c1OC(C)=O,0.1,0.5,-5,0.6,90*,1
O=C(Nc1nccs1)c1sc2ccccc2c1Cl,0.9,0.9,85*,0.9,14,0.1
Nc1nc(-c2ccc3c(c2)CCCC3)cs1,1.1,1.2,58*,1.1,-12,0.4
O=C1/C(=C/c2cccnc2)Sc2ccccc21,0.9,0.8,32,0.9,13,0.7
CCOc1ccc(NC(=O)CCC(=O)NNC(=O)c2ccco2)cc1,1,1.1,-3,1.1,1,1
Cc1ccc(/C=C/C(=O)Nc2nc3ccccc3[nH]2)cc1,1,1.1,12,1,0,0.9
CC(=O)NC(=S)c1c(N)n(Cc2ccccc2)c(=O)n(C)c1=O,0.6,0.9,-4,1,42,1
COc1ccc(NC(=O)C2CCCO2)cc1 (configuration not stated),0.9,0.9,-1,1,7,1
CNc1nnc(-c2ccncc2)s1,0.9,0.9,-2,0.9,9,1
Cc1ccc(O)c(C=Nc2cc(C)ccc2O)c1,0.8,0.8,11,0.8,18,0.9
Oc1ccc(-c2nc(-c3ccc(O)c(O)c3)cs2)cc1,0.4,0.7,2,0.5,63*,1
S=c1[nH]nc(-c2ccncc2)n1/N=C/C=C/c1ccco1,0.3,1.2,1,1.4,71*,1
O=c1c(C=NCc2cccnc2)c(C(F)(F)F)[nH]n1-c1nc2ccccc2s1,.,.,74*,.,.,0.3
S=C(Nc1ccc(Cl)cc1)c1nc2ccccc2s1,0.9,1,2,1,14,1
Cc1ccc(/C=C/C(=O)Nn2cnnc2)cc1,0.9,1,41,1,6,0.6
N#C/C(=C\c1ccc(-c2ccc(C(=O)O)cc2)o1)c1nc2ccccc2[nH]1,0.4,0.8,2,0.9,65*,1
COc1ccc(NC(=S)N2CCOCC2)c(OC)c1,0.9,1.1,-7,1,7,1.1
Cc1cc(O)ccc1Nc1nc(-c2sc(N)nc2C)cs1,0.9,1,2,0.9,12,1
Cc1ccc(C)c(NC(=S)N(C)CCO)c1,1.1,1,0,1.1,-7,1
CC(C)Oc1cccc(C(=O)NC2=NCCS2)c1,0.9,0.9,24,0.9,8,0.8
O=C(OCc1ccccc1)c1ccc(Br)o1,0.8,0.9,4,0.8,24,1

# Screens from PubChem.
